Laboratory results: ChEMBL document CHEMBL3580647, “Discovery of potent indenoisoquinoline topoisomerase I poisons lacking the 3-nitro toxicophore” (J Med Chem, 2015)

Assays:
UACC-62 = assay: Growth inhibition of human UACC62 cells by five-dose growth inhibition assay; format: functional
[1] = Growth inhibition of human SF539 cells by five-dose growth inhibition assay; format: functional; conditions: SF-539
[2] = biological target: T1, DNA topoisomerase 1 (Homo sapiens) (UniProt P11387); assay: Inhibition of recombinant topoisomerase 1 (unknown origin) assessed as DNA cleavage using 3'-[32P]-labeled 117-bp DNA oligonucleotide at 1 uM by PAGE assay; set-up: Activity: scale not given: the % may be the effect or the level left
T1 sequence (whole entry): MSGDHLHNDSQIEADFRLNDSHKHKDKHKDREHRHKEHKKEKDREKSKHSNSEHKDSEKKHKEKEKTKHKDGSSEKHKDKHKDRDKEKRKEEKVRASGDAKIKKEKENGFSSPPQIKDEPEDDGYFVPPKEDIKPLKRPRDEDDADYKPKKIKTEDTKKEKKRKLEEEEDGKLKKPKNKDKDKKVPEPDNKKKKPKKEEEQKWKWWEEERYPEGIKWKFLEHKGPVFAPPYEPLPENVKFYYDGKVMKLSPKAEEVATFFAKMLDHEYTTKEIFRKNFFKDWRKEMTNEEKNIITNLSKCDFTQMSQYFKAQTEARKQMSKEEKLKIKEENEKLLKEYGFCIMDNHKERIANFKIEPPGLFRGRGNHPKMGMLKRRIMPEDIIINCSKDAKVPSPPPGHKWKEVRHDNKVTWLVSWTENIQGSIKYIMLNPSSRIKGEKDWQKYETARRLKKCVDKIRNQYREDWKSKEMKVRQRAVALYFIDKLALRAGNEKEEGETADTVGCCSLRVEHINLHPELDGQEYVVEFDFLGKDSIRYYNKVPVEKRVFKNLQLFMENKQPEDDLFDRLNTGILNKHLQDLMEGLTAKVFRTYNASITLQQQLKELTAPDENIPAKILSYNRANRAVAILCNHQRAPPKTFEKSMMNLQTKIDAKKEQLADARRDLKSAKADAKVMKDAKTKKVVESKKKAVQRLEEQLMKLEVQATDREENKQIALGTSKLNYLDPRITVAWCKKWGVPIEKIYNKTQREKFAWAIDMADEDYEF
Procedure, shortened: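 Approx. 2 nM 3′-[³²P]-labeled double-stranded DNA incubated with recombinant Top1 and compound at 0.1, 1, 10 or 100 μM for 20 min at 25 °C. Stopped with 0.5% SDS and run on a denaturing gel. […] Run twice.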

SN12C = assay: Growth inhibition of human SN12C cells by five-dose growth inhibition assay; format: functional
[3] = Growth inhibition of human NCI60 cells assessed as cell growth at 10 uM; format: functional; conditions: read-out: Activity
Procedure, shortened: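 NCI-60 single-dose screen at 10 μM across ~60 human cancer cell lines. Reported as growth percent relative to vehicle-treated control, averaged over all lines tested as a mean growth percent.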

[4] = biological target: Tyrosyl-DNA phosphodiesterase 1 (Homo sapiens, UniProt Q9NUW8); assay: Inhibition of recombinant TPD1 (unknown origin) activity using 3'-phosphotyrosine-containing 5'-[32P]-labeled single-stranded DNA oligonucleotide by PAGE assay
Sequence of Tyrosyl-DNA phosphodiesterase 1 (Q9NUW8 whole entry): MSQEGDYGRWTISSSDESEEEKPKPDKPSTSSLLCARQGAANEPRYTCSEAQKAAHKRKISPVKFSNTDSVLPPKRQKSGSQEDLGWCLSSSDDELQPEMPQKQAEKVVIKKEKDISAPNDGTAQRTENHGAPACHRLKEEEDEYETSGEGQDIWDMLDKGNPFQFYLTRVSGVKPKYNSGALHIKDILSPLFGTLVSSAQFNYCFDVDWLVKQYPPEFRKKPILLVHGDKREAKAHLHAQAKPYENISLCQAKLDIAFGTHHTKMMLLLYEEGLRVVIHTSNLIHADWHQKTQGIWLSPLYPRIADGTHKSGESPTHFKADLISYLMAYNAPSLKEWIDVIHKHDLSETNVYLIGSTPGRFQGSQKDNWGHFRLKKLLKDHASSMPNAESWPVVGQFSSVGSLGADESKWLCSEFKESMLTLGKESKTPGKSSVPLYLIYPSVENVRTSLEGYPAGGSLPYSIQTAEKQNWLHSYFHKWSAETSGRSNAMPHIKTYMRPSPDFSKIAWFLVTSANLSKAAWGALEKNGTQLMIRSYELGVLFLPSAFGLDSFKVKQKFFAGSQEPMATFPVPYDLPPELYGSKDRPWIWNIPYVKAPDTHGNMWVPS

HCT-116 = assay: Growth inhibition of human HCT116 cells by five-dose growth inhibition assay; format: functional
[5] = biological target: T2, Tyrosyl-DNA phosphodiesterase 2 (Homo sapiens, UniProt O95551); assay: Inhibition of human recombinant TPD2 activity using 5'phosphotyrosine-containing 19-mer single-stranded oligonucleotide DNA substrate by PAGE assay
T2 sequence (O95551 whole entry): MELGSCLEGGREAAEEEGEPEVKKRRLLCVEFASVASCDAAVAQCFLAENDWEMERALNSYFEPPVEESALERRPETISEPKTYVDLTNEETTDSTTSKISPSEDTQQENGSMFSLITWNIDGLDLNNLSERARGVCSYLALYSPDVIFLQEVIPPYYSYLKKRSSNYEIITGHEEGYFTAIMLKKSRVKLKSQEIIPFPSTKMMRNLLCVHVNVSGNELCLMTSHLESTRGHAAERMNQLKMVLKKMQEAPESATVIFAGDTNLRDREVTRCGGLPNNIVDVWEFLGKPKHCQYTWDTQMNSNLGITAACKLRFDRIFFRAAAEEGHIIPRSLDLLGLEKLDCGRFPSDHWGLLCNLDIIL

MCF7 = assay: Growth inhibition of human MCF7 cells by five-dose growth inhibition assay; format: functional
OVCAR-3 = assay: Growth inhibition of human OVCAR3 cells by five-dose growth inhibition assay; format: functional

## O=C1c2ccccc2-c2c1c1ccc(I)cc1c(=O)n2C[C@H](O)CO
UACC-62
  GI50: 2.14 µM
[1]
  GI50: 3.02 µM
[2]
  Activity: 50%
SN12C
  GI50: 4.27 µM
[3]
  growth at 10 µM: 39.7%
[4]
  IC50: > 111 µM
HCT-116
  GI50: 0.631 µM
[5]
  IC50: > 111 µM
MCF7
  GI50: 0.331 µM
OVCAR-3
  GI50: 5.27 µM
